Assays:
[1] = test system: Rattus norvegicus; assay: Effect of compound on gain in body weight in 6th group of normal chow-fed male rats after a dose of 50 mg/kg/day; format: functional
Outline: (§1)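 Male Sprague–Dawley CD rats (60–80 g) on standard chow under a reversed 12 h light/dark cycle. Compound was suspended in 1.3% Tween 80/0.25% CMC and given as a single daily oral gavage dose for 4 days. Rats were fasted overnight and killed 24 h after the last dose. Serum ALT, AST, ALKP and LDH were read on a clinical analyzer. Weight gain was start versus end weight. Mean ± SEM, n = 6.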

[2] = test system: Rattus norvegicus; assay: Percent change in triglycerides in hypercholesterolemic rats at a dose of 100 mg/kg/day for 8 days; format: functional
[3] = test system: Rattus norvegicus; assay: Percent change in very low-density lipoprotein cholesterol following oral administration of compound in normal chow-fed rats at 100 mg/kg/day for 4 days; format: functional
Outline: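 Chow-fed male Sprague–Dawley CD rats, 60–80 g, gavaged 100 mg/kg/day for 4 days in 1.3% Tween 80/0.25% CMC. Fasted overnight, bled 24 h after the last dose. Total cholesterol and glycerol-blanked triglycerides read enzymatically; lipoproteins by FPLC with cholesterol per fraction. % change versus control; six per group, p < 0.05.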

[4] = test system: Rattus norvegicus; assay: Effect of compound on alanine aminotransferase (ALT) levels in 6th group of normal chow-fed male rats after a dose of 50 mg/kg/day; format: functional, organism-based; outline: as §1
[5] = test system: Rattus norvegicus; assay: Effect of compound on alkaline phosphatase (ALKP) levels in 4th group of normal chow-fed male rats after a dose of 10 mg/kg/day; format: functional, organism-based; outline: as §1
[6] = test system: Rattus norvegicus; assay: Effect of compound on liver weight in 5th group of normal chow-fed male rats after a dose of 20 mg/kg/day; format: functional
Outline: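 Male Sprague–Dawley CD rats, 60–80 g, on chow with a reverse 12 h light/dark cycle. Given one oral gavage dose daily for 4 days, suspended in 1.3% Tween 80/0.25% CMC. Fasted overnight and sacrificed 24 h after the last dose for blood and liver. Serum liver enzymes read on a clinical analyzer. Six per group, mean ± SEM.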

[7] = test system: Rattus norvegicus; assay: Effect of compound on relative liver weight in 3rd group of normal chow-fed male rats after a dose of 5 mg/kg/day; format: functional
Outline: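 Chow-fed male Sprague–Dawley CD rats, 60–80 g, dosed by oral gavage once daily for 4 days in 1.3% Tween 80/0.25% CMC. Fasted overnight and sacrificed 24 h after the last dose. Liver weight expressed as % of body weight at termination. Six per group, mean ± SEM.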

[8] = test system: Rattus norvegicus; assay: Effect of compound on high-density lipoprotein cholesterol levels in 2nd group of normal chow-fed male rats after a dose of 2 mg/kg/day; format: functional, organism-based
[9] = test system: Rattus norvegicus; assay: Effect of compound on high-density lipoprotein cholesterol levels in 3rd group of normal chow-fed male rats after a dose of 5 mg/kg/day; format: functional, organism-based
[10] = test system: Rattus norvegicus; assay: Effect of compound on high-density lipoprotein cholesterol levels in 4th group of normal chow-fed male rats after a dose of 10 mg/kg/day; format: functional, organism-based
[11] = test system: Rattus norvegicus; assay: Effect of compound on low-density lipoprotein cholesterol levels in 4th group of normal chow-fed male rats after a dose of 10 mg/kg/day; format: functional, organism-based
Outline: (§2)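 Male Sprague–Dawley CD rats, 60–80 g, on standard chow with reverse 12 h light/dark cycle. One oral gavage dose daily for 4 days, suspended in 1.3% Tween 80 and 0.25% CMC. Fasted overnight; sacrificed 24 h after the last dose. Serum TC on clinical analyzer, lipoproteins by FPLC with cholesterol per fraction, T4 on analyzer. Mean ± SEM, six rats per group.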

[12] = test system: Rattus norvegicus; assay: Effect of compound on serum apolipoprotein A1 concentration in chow-fed male rats at a dose of 50 mg/kg/day; format: functional, organism-based
Outline: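 Separate dose-response study in male Sprague–Dawley CD rats, 60–80 g, on chow. Oral gavage once daily for 4 days in 1.3% Tween 80 / 0.25% CMC; fasted overnight, bled 24 h after last dose. Apo-A1 by ELISA with rabbit anti-rat primary, alkaline phosphatase-conjugated anti-rabbit IgG and p-nitrophenyl phosphate substrate. HDL-C by FPLC fractionation. Mean ± SEM, six per group.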

[13] = test system: Rattus norvegicus; assay: Effect of compound on thyroxine levels in 2nd group of normal chow-fed male rats after a dose of 2 mg/kg/day; format: functional, organism-based; outline: as §2
[14] = test system: Rattus norvegicus; assay: Effect of compound on thyroxine levels in 4th group of normal chow-fed male rats after a dose of 10 mg/kg/day; format: functional, organism-based; outline: as §2
[15] = test system: Rattus norvegicus; assay: Effect of compound on thyroxine levels in 6th group of normal chow-fed male rats after a dose of 50 mg/kg/day; format: functional, organism-based; outline: as §2
[16] = test system: Rattus norvegicus; assay: Effect of compound on total plasma cholesterol levels in 4th group of normal chow-fed male rats after a dose of 10 mg/kg/day; format: functional, organism-based
Outline: (§3)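 Male Sprague–Dawley CD rats (60–80 g) on Purina 5001 chow with a reverse 12 h light/dark cycle. Dosed once daily by oral gavage for 4 days, suspended in 1.3% Tween 80 / 0.25% CMC. Fasted overnight and bled 24 h after the last dose. Serum TC and glycerol-blanked TG measured enzymatically; VLDL-C by FPLC fractionation with cholesterol assay. n=6, mean ± SEM.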

[17] = test system: Rattus norvegicus; assay: Effect of compound on triglyceride levels in 5th group of normal chow-fed male rats after a dose of 20 mg/kg/day; format: functional, organism-based; outline: as §3
[18] = test system: Rattus norvegicus; assay: Effect of compound on high-density lipoprotein cholesterol levels in 1st group of normal chow-fed male rats after a dose of 1 mg/kg/day; format: functional, organism-based
[19] = test system: Rattus norvegicus; assay: Effect of compound on very low-density lipoprotein cholesterol levels in 3rd group of normal chow-fed male rats after a dose of 5 mg/kg/day; format: functional, organism-based; outline: as §3
[20] = test system: Rattus norvegicus; assay: Effect of compound on very low-density lipoprotein cholesterol levels in 4th group of normal chow-fed male rats after a dose of 10 mg/kg/day; format: functional, organism-based; outline: as §3
[21] = Effect on serum lipids in 6th group of normal chow-fed male rats after a dose of 50 mg/kg/day was evaluated as ratio of total plasma cholesterol levels to high-density lipoprotein cholesterol levels; format: functional
Outline: (§4)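 Male Sprague–Dawley CD rats, 60–80 g, chow-fed, dosed by oral gavage daily for 4 days in 1.3% Tween 80/0.25% CMC. Fasted overnight, bled 24 h after the last dose. Serum total cholesterol by enzymatic reagent; HDL-C from cholesterol in FPLC fractions; TPC/HDL-C ratio calculated. Six per group, mean ± SEM.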

[22] = Effect on serum lipids in 1st group of normal chow-fed male rats after a dose of 1 mg/kg/day was evaluated as ratio of total plasma cholesterol levels to high-density lipoprotein cholesterol levels; format: functional; outline: as §4
[23] = test system: Cricetinae gen. sp.; assay: Effect of compound on thyroxine levels in 2nd group of cholesterol-fed male hamsters at 10 mg/kg/day after 14 days of treatment; conditions: Mesocricetus auratus
[24] = test system: Cricetinae gen. sp.; assay: Effect of compound on total plasma cholesterol levels in 4th group of cholesterol-fed male hamsters at 100 mg/kg/day after 14 days of treatment; conditions: Mesocricetus auratus
[25] = test system: Cricetinae gen. sp.; assay: Effect of compound on alanine aminotransferase (ALT) levels in 2nd group of cholesterol-fed male hamsters at 10 mg/kg/day after 14 days of treatment; conditions: Mesocricetus auratus
[26] = test system: Cricetinae gen. sp.; assay: Effect of compound on aspartate aminotransferase (AST) levels in 1st group of cholesterol-fed male hamsters at 3 mg/kg/day after 14 days of treatment; conditions: Mesocricetus auratus

CCN1CC(=O)N(c2cc(Cl)ccc2C)C1=S
Body weight [1]: 27.5 g | Change [2]: -19% | Change [3]: -17.2% | Level [4]: 62 U l-1 | Level [5]: 327 U l-1 | Liver weight [6]: 8.2 g | Relative liver weight [7]: 3.8% | Serum level [8]: 41 mg/dL | Serum level [9]: 45 mg/dL | Serum level [10]: 61 mg/dL | Serum level [11]: 8.1 mg/dL | Serum level [12]: 88.8 mg/dL | Serum level [13]: 4.33 µg/dL | Serum level [14]: 3.98 µg/dL | Serum level [15]: 3.47 µg/dL | Serum level [16]: 85 mg/dL | Serum level [17]: 19 mg/dL | Serum level [18]: 38 mg/dL | Serum level [19]: 3.9 mg/dL | Serum level [20]: 3.4 mg/dL | Ratio [21]: 2.03 | Ratio [22]: 1.45 | Serum level [23]: 5.73 µg/dL | Serum level [24]: 373 mg/dL | Level [25]: 134 U l-1 | Level [26]: 312 U l-1
